We go through 25 compounds from ChEMBL document CHEMBL1153204, “Novel purine and pyrazolo[3,4-d]pyrimidine inhibitors of PI3 kinase-alpha: Hit to lead studies” (Bioorg Med Chem Lett, 2010).

The structures appear in SMILES notation. pIC50: −log10 of the molar value. Active and inactive are the calls of the source. No cut-off for these calls is given here.

Assay [1] deals with Phosphatidylinositol 4,5-bisphosphate 3-kinase catalytic subunit alpha isoform (Homo sapiens, UniProt P42336). The experiment in a line: Inhibition of GST-GRP1-fused PI3Kalpha by microtiter plate based fluorescence polarization assay. Background: In fluorescence polarisation assays a small probe gives low polarisation when free and higher when bound to something large.
The target of assay [2] is Phosphatidylinositol 4,5-bisphosphate 3-kinase catalytic subunit gamma isoform (Homo sapiens, UniProt P48736). Description: Inhibition of GST-GRP1-fused PI3Kgamma by microtiter plate based fluorescence polarization assay. The gist of the method: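 Fluorescence polarization assay monitoring PIP3 production by PI3K p110α or p110γ. IC50 values are the means of two experiments, SD ±10%.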

A further assay deals with Caco-2. Description: Antiproliferative activity against human Caco-2 cells. It is filed as functional, cell-based. The method, boiled down:
(§1)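 Growth densities of Caco-2 (colorectal), LoVo (colon) and PC3MM2 (prostate) adenocarcinoma cultures monitored after compound exposure to measure proliferation.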

The next assay has as its system LoVo. Description: Antiproliferative activity against human LoVo cells. It is filed as functional, cell-based. The method, boiled down:
as §1

Another assay relates to PC-3. The experiment in a line: Antiproliferative activity against human PC3 cells. It is filed as functional, cell-based. The gist of the method:
as §1

Assay [3] deals with Serine/threonine-protein kinase mTOR (Homo sapiens, UniProt P42345). The experiment in a line: Inhibition of human TOR in HEK293 cells by DELFIA. It is filed as cell-based. The method, boiled down:
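DELFIA-format assay detecting phosphorylated His6-S6K substrate. IC50 values are the means of two experiments, SD ±10%.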

A further assay deals with MDA-MB-361. The experiment in a line: Inhibition of PI3K in human MDA-MB-361 cells assessed as reduction of phosphorylated Akt (T308) level at 3 to 30 uM after 4 hrs by immunoblotting. It is filed as cell-based. The gist of the method:
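MDA-361 breast adenocarcinoma cells were treated in growth media for 4 h with the indicated doses, with a DMSO control. Lysates were immunoblotted for phospho-Akt T308, and for cleaved PARP as an apoptosis marker.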
(In general: In western blotting, separated proteins are transferred to a membrane and probed.)

Assay [4] is described as follows: Selectivity ratio of IC50 for PI3Kgamma to IC50 for PI3Kalpha.
The nature of assay [5]: Selectivity ratio of IC50 for human TOR to IC50 for PI3Kalpha.

Sequence of Phosphatidylinositol 4,5-bisphosphate 3-kinase catalytic subunit gamma isoform (P48736 whole entry, the tested form may be a part, canonical isoform): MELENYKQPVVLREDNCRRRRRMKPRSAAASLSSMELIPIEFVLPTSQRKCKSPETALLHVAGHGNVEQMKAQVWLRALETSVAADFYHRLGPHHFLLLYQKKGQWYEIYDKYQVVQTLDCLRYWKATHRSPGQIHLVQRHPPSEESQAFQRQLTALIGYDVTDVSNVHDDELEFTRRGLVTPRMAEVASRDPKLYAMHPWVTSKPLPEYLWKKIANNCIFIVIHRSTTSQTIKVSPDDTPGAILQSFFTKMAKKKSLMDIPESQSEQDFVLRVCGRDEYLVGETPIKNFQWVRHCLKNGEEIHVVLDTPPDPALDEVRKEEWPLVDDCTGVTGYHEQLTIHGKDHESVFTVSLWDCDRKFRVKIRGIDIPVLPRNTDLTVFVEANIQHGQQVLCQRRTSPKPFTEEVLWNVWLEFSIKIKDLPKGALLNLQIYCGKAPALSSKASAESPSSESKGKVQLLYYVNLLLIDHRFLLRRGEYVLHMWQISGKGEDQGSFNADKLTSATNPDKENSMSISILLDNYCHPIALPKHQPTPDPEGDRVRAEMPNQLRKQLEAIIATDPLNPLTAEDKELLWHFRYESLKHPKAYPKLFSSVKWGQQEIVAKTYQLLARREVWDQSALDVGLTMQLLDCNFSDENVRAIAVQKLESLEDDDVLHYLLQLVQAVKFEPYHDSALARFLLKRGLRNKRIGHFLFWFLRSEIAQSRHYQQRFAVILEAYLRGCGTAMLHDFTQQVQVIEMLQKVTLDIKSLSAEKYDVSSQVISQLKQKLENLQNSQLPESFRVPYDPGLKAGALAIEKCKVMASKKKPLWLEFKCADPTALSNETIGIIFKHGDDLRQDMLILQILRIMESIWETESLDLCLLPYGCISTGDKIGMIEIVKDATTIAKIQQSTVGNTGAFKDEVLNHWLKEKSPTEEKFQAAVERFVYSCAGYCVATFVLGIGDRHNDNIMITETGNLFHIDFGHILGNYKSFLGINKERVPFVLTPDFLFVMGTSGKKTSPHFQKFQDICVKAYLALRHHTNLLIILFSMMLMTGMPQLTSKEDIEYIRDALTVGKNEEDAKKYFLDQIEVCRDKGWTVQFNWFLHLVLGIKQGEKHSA
Sequence of Phosphatidylinositol 4,5-bisphosphate 3-kinase catalytic subunit alpha isoform (P42336 whole entry, the tested form may be a part, canonical isoform): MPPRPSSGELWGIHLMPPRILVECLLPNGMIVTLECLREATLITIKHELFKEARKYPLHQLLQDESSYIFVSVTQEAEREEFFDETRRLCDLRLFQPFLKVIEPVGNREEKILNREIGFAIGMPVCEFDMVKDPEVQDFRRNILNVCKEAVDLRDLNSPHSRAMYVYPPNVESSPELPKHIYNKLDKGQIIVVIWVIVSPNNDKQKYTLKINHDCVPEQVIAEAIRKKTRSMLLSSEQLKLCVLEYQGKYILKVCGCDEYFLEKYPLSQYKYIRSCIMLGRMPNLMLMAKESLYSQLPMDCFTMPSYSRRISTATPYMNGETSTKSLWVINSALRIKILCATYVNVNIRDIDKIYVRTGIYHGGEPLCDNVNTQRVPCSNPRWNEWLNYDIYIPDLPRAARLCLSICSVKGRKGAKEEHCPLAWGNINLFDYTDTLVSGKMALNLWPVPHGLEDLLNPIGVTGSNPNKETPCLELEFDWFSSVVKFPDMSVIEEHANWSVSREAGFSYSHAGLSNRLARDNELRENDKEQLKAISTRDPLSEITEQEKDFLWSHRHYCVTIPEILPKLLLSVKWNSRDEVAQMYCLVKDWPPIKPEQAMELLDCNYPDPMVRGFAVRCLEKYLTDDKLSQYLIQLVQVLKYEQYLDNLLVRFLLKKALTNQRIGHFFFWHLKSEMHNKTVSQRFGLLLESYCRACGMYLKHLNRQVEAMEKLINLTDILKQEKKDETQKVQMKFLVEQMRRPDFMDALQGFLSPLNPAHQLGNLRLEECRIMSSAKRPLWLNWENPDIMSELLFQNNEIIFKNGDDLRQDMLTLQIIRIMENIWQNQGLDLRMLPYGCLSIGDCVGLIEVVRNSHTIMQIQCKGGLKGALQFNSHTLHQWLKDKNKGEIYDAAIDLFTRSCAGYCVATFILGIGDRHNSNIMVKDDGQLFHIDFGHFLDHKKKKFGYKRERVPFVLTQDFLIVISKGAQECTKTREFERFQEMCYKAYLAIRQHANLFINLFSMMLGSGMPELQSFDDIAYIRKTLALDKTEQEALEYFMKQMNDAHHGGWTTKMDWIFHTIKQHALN

For orientation: pIC50 means −log10 of the IC50, conventionally taken in molar units. A low value points to a large IC50. Regarding `Oc1cccc(-c2nc(N3CCOCC3)c3ncn(C4CCN(Cc5ccccc5)CC4)c3n2)c1`, the pIC50 was 7.10 in assay [1]; 4.97 in assay [2]; under 5.00 in the assay on Caco-2; 5.71 in the assay on LoVo; 5.95 in the assay on PC-3.
As for `CS(=O)(=O)Nc1cccc(-c2nc(N3CCOCC3)c3nc[nH]c3n2)c1`, the pIC50 in [1] was 5.36; in assay [2] it was 5.10.
Taken in the same sequence, the figures for `c1nc2c(N3CCOCC3)nc(-c3ccsc3)nc2[nH]1` were 5.62 and 5.10.
Taken in the same sequence, the figures for `c1nc2c(N3CCOCC3)nc(-c3ccc4c(c3)OCCO4)nc2[nH]1` were 5.46 and 5.12.
Regarding `Oc1cccc(-c2nc(N3CCOCC3)c3ncn(CC4CCN(Cc5ccccc5)CC4)c3n2)c1`, the pIC50 was 6.70 in assay [1]; 5.62 in assay [2]; 5.19 with Caco-2; 5.45 in the assay with LoVo; 5.13 in the assay on PC-3.
`CS(=O)(=O)c1ccc(-c2nc(N3CCOCC3)c3nc[nH]c3n2)cc1`: the pIC50 in assay [1] was 5.75; in [2] it was 5.23.
Taken in the same sequence, the figures for `Oc1cccc(-c2nc(N3CCCCC3)c3nc[nH]c3n2)c1` were 5.42 and 4.99.
As for `Oc1cccc(-c2nc(N3CCOCC3)c3ncn(C4CCNCC4)c3n2)c1`, the pIC50 is 7.19 in assay [1]; 6.88 in assay [2]; 6.06 in assay [3]; 5.39 in the assay with Caco-2; 5.69 in the assay with LoVo; 5.82 in the assay on PC-3.
Regarding `OCc1cccc(-c2nc(N3CCOCC3)c3cnn(C4CCN(Cc5ccccc5)CC4)c3n2)c1`, the pIC50 in [1] was 7.60; in assay [2], 6.01; in [3], 7.05; in the assay on Caco-2, 5.87; in the assay with LoVo, 6.29; in the assay with PC-3, 6.46.
Take `OCc1cccc(-c2nc(N3CCOCC3)c3ncn(C4CCN(Cc5ccccc5)CC4)c3n2)c1`: the negative-log IC50 (pIC50) was 6.16 in [3], 5.29 in the assay with Caco-2, 5.98 in the assay on LoVo and 5.89 in the assay on PC-3. Further, the inhibition entry with MDA-MB-361 is “Active”.
As for `OCc1cccc(-c2nc(N3CCOCC3)c3ncn(CC4CCN(Cc5ccccc5)CC4)c3n2)c1`, the pIC50 in assay [1] is 6.61; in assay [2] it was 5.78; in the assay on Caco-2, 5.24; in the assay with LoVo, 5.51; in the assay on PC-3 it was 5.03.
In the case of `Oc1cccc(-c2nc(N3CCOCC3)c3cnn(C4CCN(Cc5ccccc5)CC4)c3n2)c1`, the pIC50 in assay [2] was 5.63; in [3], 7.08; in the assay on Caco-2, 5.22; in the assay on LoVo it was 5.79; in the assay on PC-3 it was 6.03.
Turning to `c1nc2c(N3CCOCC3)nc(-c3ccc4c(c3)OCO4)nc2[nH]1`, the pIC50 in assay [1] is 5.92; in assay [2] it was 5.16.
On to `c1cc2ccc(-c3nc(N4CCOCC4)c4nc[nH]c4n3)cc2[nH]1`, for which the pIC50 in assay [1] was 5.63; in [2] it was 5.13; in [3] it was 6.82.
With `Oc1ccccc1-c1nc(N2CCOCC2)c2nc[nH]c2n1`, the pIC50 in [1] is 6.18; in assay [2] it was 5.29; in the assay on Caco-2, under 5.00; with LoVo, 5.14; in the assay with PC-3, under 5.00.
Turning to `Oc1cccc(-c2nc(N3CCOCC3)c3cnn(C4CCNCC4)c3n2)c1`, the pIC50 in assay [2] is 6.00; in the assay on Caco-2 it was 5.25; in the assay on LoVo, 5.80; with PC-3, 6.04.
`c1csc(-c2nc(N3CCOCC3)c3nc[nH]c3n2)c1`: the pIC50 in [1] is 6.19; in assay [2], 5.17; in the assay with Caco-2 it was under 5.00; with LoVo, under 5.00; with PC-3, under 5.00.
On to `OCc1cccc(-c2nc(N3CCOCC3)c3ncn(C4CCNCC4)c3n2)c1`, for which the pIC50 in [1] was 7.24; with Caco-2 it was 5.35; with LoVo it was 5.73; in the assay on PC-3 it was 5.63. Moreover, the values for the Ratio IC50 in assay [4] and in [5] were 11 and over 100, respectively.
Take `N#Cc1cccc(-c2nc(N3CCOCC3)c3nc[nH]c3n2)c1`: the negative-log IC50 (pIC50) in [1] was 5.54; in assay [2], 5.08.
For the compound `CS(=O)(=O)c1cccc(-c2nc(N3CCOCC3)c3nc[nH]c3n2)c1`, the pIC50 in assay [1] was 5.41; in assay [2] it was 5.10.
In the case of `c1nc2c(N3CCOCC3)nc(-c3ccoc3)nc2[nH]1`, the pIC50 was 5.42 in assay [1] and 4.96 in assay [2].
Taken in the same sequence, the figures for `Oc1ccc(-c2nc(N3CCOCC3)c3nc[nH]c3n2)cc1` were 5.60 and 5.07.
Taken in the same sequence, the figures for `NC(=O)c1ccc(-c2nc(N3CCOCC3)c3nc[nH]c3n2)cc1` were 5.17 and 5.00.
Regarding `Oc1cccc(-c2nc(N3CCOCC3)c3nc[nH]c3n2)c1`, the pIC50 in assay [1] was 6.63; in [3] it was 5.62.
`OCc1ccc(-c2nc(N3CCOCC3)c3nc[nH]c3n2)cc1`: the figures for the pIC50 in assay [1] and in assay [2] were 5.54 and 5.10, respectively.
